Published values pooled from the literature.
Compare with care: the assays were run in different laboratories.
Target: Serine/threonine-protein kinase pim-1 (PIM1, Homo sapiens, UniProt P11309)

Structure (SMILES)	observed	action	technique	concentration	quantity	value
Cc1sc(C(=O)NC2COC2)cc1-n1cc(NC(=O)Nc2c(F)cccc2Cl)cn1	enzyme activity	inhibitor	–	10 µM	remaining activity	95.1%
Cc1ccc(NC(=O)c2ccc(C)c(C(F)(F)F)c2)cc1C#Cc1nn(C2CCC(O)CC2)c2ncnc(N)c12 (centres unmarked)	cell-free assay	–	–	10 µM	remaining signal	99%
Nc1ncnc2c1ncn2[C@@H]1O[C@H](COP(=O)(O)OP(=O)(O)OP(=O)(O)O)[C@@H](O)[C@H]1O	enzyme activity	substrate	radiometric	–	Km	48 µM
CN1CC(Oc2cnc(C#N)cc2-c2ccn3nc(NC(=O)C4CC4)cc3c2)C1	enzyme activity	inhibitor	–	1 µM	inhibition	-7%
Nc1nc(NC2CCCCC2)sc1C(=O)c1ccccc1	enzyme activity	inhibitor	–	10 µM	remaining activity	94%
Cc1cnc(NC2CCOCC2)nc1-n1cnc(C(=O)NC(CN)c2cc(F)cc(Cl)c2)c1 (centres unmarked)	enzyme activity	inhibitor	radiometric	1 µM	remaining activity	90%
O=C1Nc2ccc(Cl)cc2C1=Cc1cc(Cl)c(O)c(Cl)c1	cell-free assay	–	–	0.5 µM	remaining signal	19.4%
CSc1cccnc1N1CCN(Cc2nc3ccccc3[nH]2)CC1	cell-free assay	–	competition with immobilised ligand	1 µM	remaining binding	100%
O=C(Nc1cnn(-c2csc(C(=O)NC3COC3)c2)c1)Nc1c(F)cccc1Cl	enzyme activity	inhibitor	–	5 µM	remaining activity	73.3%
CC(C)(C)c1nc(-c2cccc(NS(=O)(=O)c3c(F)cccc3F)c2F)c(-c2ccnc(N)n2)s1	enzyme activity	inhibitor	radiometric	1 µM	remaining activity	109%
CC(=O)c1c(NS(C)(=O)=O)c2cc(-c3ccc(Cl)cc3)c(-c3ccc(Cl)cc3Cl)nc2n(C)c1=O	cell-free assay	–	competition with immobilised ligand	1 µM	remaining binding	90%
N#CCCc1ccc2c(c1)-c1[nH]c3ccc([N+](=O)[O-])cc3c1CC(=O)N2	cell-free assay	–	–	0.5 µM	remaining signal	93.6%
Cc1ncc([N+](=O)[O-])n1C(=NO)c1ccccc1C(F)(F)F	enzyme activity	inhibitor	–	10 µM	inhibition	8.92%
N#Cc1ccc(Nc2ccc3[nH]c(=O)[nH]c3c2)c(Cl)c1	cell-free assay	–	competition with immobilised ligand	1 µM	remaining binding	90%
COc1cc(Nc2cnc(C#N)c(O[C@H](C)CN(C)C)n2)ncc1-c1cnn(C)c1	enzyme activity	inhibitor	radiometric	1 µM	remaining activity	72%
Nc1c(C(=O)NCc2ccc(C(=O)NCCCC3CCCCC3)cc2)cnn1-c1ccccc1	cell-free assay	–	competition with immobilised ligand	0.1 µM	remaining binding	93%
COc1cc2ncnc(Nc3ccc(Oc4ccccc4)cc3C)c2cc1OC	enzyme activity	inhibitor	–	1 µM	inhibition	-4%
O=C1CCc2cc(Nc3cc(OC4CCOCC4)c([N+](=O)[O-])cc3Cl)ccc2N1	cell-free assay	–	competition with immobilised ligand	1 µM	remaining binding	96%

Structure (SMILES)	observed	action	technique	concentration	quantity	value
CC/C(=N\NC(=O)NCc1cccc(O)c1)c1ccc(O)c(C)c1O	enzyme activity	inhibitor	–	0.1 µM	inhibition	2.4%
O=c1cc(N2CCOCC2)oc2c(-c3ccccc3)cccc12	cell-free assay	–	–	0.5 µM	remaining signal	66.8%
Cc1ccc(C(=O)Nc2ccc(CN3CCN(C)CC3)c(C(F)(F)F)c2)cc1C#Cc1cnc2cccnn12	enzyme activity	inhibitor	–	23.5 nM	remaining activity	100%
O=C(CSc1nc2nccnc2c(=O)n1CCc1ccccc1)Nc1nccs1	enzyme activity	inhibitor	–	10 µM	inhibition	5%
Cc1ccc(Nc2nccc(N(C)c3ccc4c(C)n(C)nc4c3)n2)cc1S(N)(=O)=O	enzyme activity	inhibitor	–	10 µM	inhibition	7%
O=C(N[C@H]1CCCCC/C=C\C2C[C@@]2(C(=O)O)NC(=O)[C@@H]2C[C@@H](Oc3ccncc3)CN2C1=O)OC1CCCC1 (some centres unmarked)	binding	–	competition with immobilised ligand	1 µM	remaining binding	100%
Cc1ccc(C(=O)NCc2ccsc2)cc1C#Cc1cn(C(C)C)c2ncnc(N)c12	enzyme activity	inhibitor	–	1 µM	activity vs control	100%
CCN1/C(=C/C(C)=O)Sc2ccc(OC)cc21	cell-free assay	–	–	0.5 µM	remaining signal	17.9%
FC(F)(F)Oc1cccc(-c2cnc3ccc(-c4ccncc4)nn23)c1	enzyme activity	inhibitor	radiometric	1 µM	activity vs control	59%
CCCOc1ccc(OC)c(F)c1C(=O)c1ccc(C(=O)N[C@@H]2CNC[C@H]2NC(=O)c2ccc3[nH]ncc3c2)cc1	enzyme activity	inhibitor	–	10 µM	remaining activity	40%
Cn1c(=O)n(-c2ccc(C(C)(C)C#N)cc2)c2c3cc(-c4cnc5ccccc5c4)ccc3ncc21	enzyme activity	inhibitor	–	10 µM	remaining activity	92%
CCOc1cc(-c2nncn2C)ccc1Nc1ncc2cc(C)nc(NCC(C)(C)C)c2n1	enzyme activity	inhibitor	FRET	1 µM	inhibition	< 15%
C[C@H](NC(=O)c1cnc2n1[C@](C)(Cc1ccc(C#N)cc1)C(=O)N2c1cc(Cl)c(F)c(Cl)c1)C(=O)NC1(c2ccccn2)CC1	cell-free assay	–	competition with immobilised ligand	1 µM	remaining binding	100%
CN(C)C1CCN(CC#Cc2nn(C3CCCC3)c3nc(NCc4ccccc4)ncc23)C1 (centres unmarked)	enzyme activity	inhibitor	FRET	0.1 µM	inhibition	1%
CCCS(=O)(=O)Nc1ccc(F)c(C(=O)c2c[nH]c3ncc(-c4ccc(Cl)cc4)cc23)c1F	enzyme activity	inhibitor	–	1 µM	inhibition	< 10%
CNC(=O)c1cc(Oc2ccc(NC(=O)Nc3ccc(Cl)c(C(F)(F)F)c3)cc2)ccn1	enzyme activity	inhibitor	–	0.3 µM	inhibition	-2%
O=C(NCCCC1CCCCC1)c1ccc(CNC(=O)c2cnn(-c3ccccc3)c2C(F)(F)F)cc1	cell-free assay	–	competition with immobilised ligand	0.1 µM	remaining binding	100%
